The source of these data is ChEMBL document CHEMBL1649179, “Pharmacokinetics of LB80331 and LB80317 following oral administration of LB80380, a new antiviral agent for chronic hepatitis B (CHB), in healthy adult subjects, CHB patients, and mice” (Antimicrob Agents Chemother, 2009).

Series [1] has as its system Homo sapiens. Kind of series: Ratio of AUC (0 to infinity) in high fat diet fed healthy human to AUC (0 to infinity) in fasted healthy human assessed as (1-((2-amino-9H-purin-9-yl)methyl)cyclopropoxy)me at 60 mg, po administered as single dose by LC-MS analysis. Particulars: in vivo.
Series [2] relates to Homo sapiens. The series can be described thus: Cmax in high fat diet fed healthy human assessed as (1-((2-amino-9H-purin-9-yl)methyl)cyclopropoxy)me at 60 mg, po administered as single dose by LC-MS analysis. Also on record: dose 60 mg, route oral. Type of series: ADME, organism-based. Particulars: in vivo. A digest of the protocol: (§1)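 Healthy subjects given a single oral dose after an overnight fast or after a high-fat breakfast. Plasma LB80331 measured by validated LC-MS/MS (LLOQ 5 ng/ml) after protein precipitation. Cmax by noncompartmental analysis.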

For series [3], the system named is Homo sapiens. The series can be described thus: Oral clearance in chronic hepatitis B virus infected patient assessed as (1-((2-amino-9H-purin-9-yl)methyl)cyclopropoxy)me at 60 mg, po administered as single dose by LC-MS analysis. It counts as ADME, organism-based. Particulars: in vivo. A digest of the protocol: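 Oral LB80380 was given once daily for 4 weeks to CHB patients. Plasma LB80331 was quantified by validated LC-MS/MS after protein precipitation, with stable-isotope internal standard, at baseline and steady state (weeks 2–4), 0–24 h postdose. Noncompartmental CL/F was calculated as dose (adjusted for LB80380/LB80331 molecular weights) divided by AUC (AUC0-∞ single dose; AUC0-24 steady state).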

The subject of series [4] is Homo sapiens. Kind of series: Tmax in chronic hepatitis B virus infected patient assessed as (1-((2-amino-9H-purin-9-yl)methyl)cyclopropoxy)me at 120 mg, po administered as single dose by LC-MS analysis. Type of series: ADME, organism-based. Particulars: in vivo. Summed up:
(§2)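 Daily oral LB80380 was given to CHB patients over 4 weeks. Blood was drawn on day 1 and at steady state (weeks 2–4), predose and 0.5–24 h postdose. Plasma LB80331 (LLOQ 5 ng/ml) and LB80317 (LLOQ 10 ng/ml) were measured by LC-MS/MS after protein-precipitation extraction. Tmax was taken by noncompartmental analysis.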

Series [5] has as its system Homo sapiens. Kind of series: AUC (0 to infinity) in chronic hepatitis B virus infected patient assessed as (1-((2-amino-9H-purin-9-yl)methyl)cyclopropoxy)me at 30 mg, po administered as single dose by LC-MS analysis. Particulars: in vivo. Further details: dose 30 mg, time infinity, route oral. It counts as ADME, organism-based, Plasma. Summed up:
(§3)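 CHB patients (HBsAg/HBeAg positive), six per dose cohort, given a first oral dose on day 1. Plasma sampled at baseline. Analysis by validated LC-MS/MS after protein precipitation with a stable-isotope internal standard; LLOQ 5 ng/ml for LB80331. Noncompartmental analysis gives Cmax and AUC0-∞.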

The test system of series [6] is Liver. Kind of series: AUC (0 to infinity) in CD-1 mouse liver assessed as (1-((2-amino-9H-purin-9-yl)methyl)cyclopropoxy)me at 30 mg/kg, po administered as single dose by LC-MS analysis. It counts as ADME, organism-based. Further details: time infinity, dose 30 mg/kg, route oral. Particulars: in vivo. A digest of the protocol: (§4)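 Male CD-1 mice given a single oral dose in 100% PEG 400. Samples extracted with perchloric acid and neutralized with ammonium bicarbonate. One aliquot assayed for the free analyte; the other treated with calf intestinal phosphatase to give the total including di-/triphosphates. Analysis by LC-MS/MS.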

For series [7], the system named is Homo sapiens. The series can be described thus: Half life in chronic hepatitis B virus infected patient assessed as (1-((2-amino-9H-purin-9-yl)methyl)cyclopropoxy)me at 60 mg, po qd for 4 weeks by LC-MS analysis. Type of series: ADME, organism-based. Particulars: in vivo, 672 h. A digest of the protocol:
(§5)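 CHB patients given LB80380 orally once daily for 4 weeks. Plasma was sampled on day 1 and at steady state (weeks 2–4), predose and 0.5, 1, 2, 3, 4, 6, 8 and 24 h postdose. LB80331 was measured by validated LC-MS/MS (LLOQ 5 ng/ml). Terminal-phase apparent t1/2 came from noncompartmental analysis and was flagged if extrapolated AUC exceeded 20% of AUC0-24.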

In series [8] the test system is Homo sapiens. The series can be described thus: Cmax in chronic hepatitis B virus infected patient assessed as (1-((2-amino-9H-purin-9-yl)methyl)cyclopropoxy)me at 30 mg, po qd for 4 weeks by LC-MS analysis. It counts as ADME, organism-based. Also on record: dose 30 mg, route oral. Particulars: in vivo, 672 h. A digest of the protocol:
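CHB patients, oral once daily for 4 weeks. Plasma sampled at steady state (weeks 2–4), predose and at 0.5, 1, 2, 3, 4, 6, 8 and 24 h postdose. LB80331 measured by validated LC-MS/MS (LLOQ 5 ng/ml) after protein precipitation with a stable-isotope internal standard. Cmax by noncompartmental analysis.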

Series [9] concerns Homo sapiens. Kind of series: Half life in chronic hepatitis B virus infected patient assessed as (1-((2-amino-9H-purin-9-yl)methyl)cyclopropoxy)me at 240 mg, po administered as single dose by LC-MS analysis. Type of series: ADME, organism-based. Particulars: in vivo. Summed up: as §5
The test system of series [10] is Homo sapiens. Kind of series: Cmax in fasted healthy human assessed as (1-((2-amino-9H-purin-9-yl)methyl)cyclopropoxy)me at 60 mg, po administered as single dose by LC-MS analysis. Particulars: in vivo. Further details: dose 60 mg, route oral. Type of series: ADME, organism-based. Summed up:
as §1

Series [11] deals with Homo sapiens. Kind of series: AUC (0 to infinity) in chronic hepatitis B virus infected patient assessed as (1-((2-amino-9H-purin-9-yl)methyl)cyclopropoxy)me at 60 mg, po administered as single dose by LC-MS analysis. Type of series: ADME, organism-based, Plasma. Further details: dose 60 mg, time infinity, route oral. Particulars: in vivo. Summed up: as §3
Another series has as its system Plasma. The series can be described thus: AUC (0 to 36 hrs) in CD-1 mouse plasma assessed as (1-((2-amino-9H-purin-9-yl)methyl)cyclopropoxy)me at 30 mg/kg, po administered as single dose by LC-MS analysis. Type of series: ADME, organism-based. Also on record: time < 36 hr, dose 30 mg/kg, route oral. Particulars: in vivo. A digest of the protocol: as §4
Series [12] deals with Liver. The series can be described thus: Tmax in CD-1 mouse liver assessed as (1-((2-amino-9H-purin-9-yl)methyl)cyclopropoxy)me at 30 mg/kg, po administered as single dose by LC-MS analysis. Further details: dose 30 mg/kg, route oral. Type of series: ADME, organism-based. Particulars: in vivo. A digest of the protocol:
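Male CD-1 mice received 30 mg/kg orally in 100% PEG 400. Plasma and snap-frozen liver were taken from 3 mice per time point at 1, 2, 4, 6, 10, 24 and 36 h. Samples were extracted with perchloric acid and neutralized with ammonium bicarbonate. Free LB80331/LB80317 was measured directly by LC-MS/MS; total, including di- and triphosphates, was measured after calf intestinal phosphatase treatment.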

Series [13] concerns Liver. Kind of series: AUC (0 to infinity) in CD-1 mouse liver assessed as di- and triphosphates of (1-((2-amino-9H-purin-9-yl)methyl)cyclopropoxy)me at 30 mg/kg, po administered as single dose by LC-MS analysis. Particulars: in vivo. Further details: time infinity, dose 30 mg/kg, route oral. It counts as ADME, organism-based. A digest of the protocol: as §4
The test system of series [14] is Homo sapiens. The series can be described thus: Tmax in fasted healthy human assessed as (1-((2-amino-9H-purin-9-yl)methyl)cyclopropoxy)me assessed as (1-((2-amino-9H-purin-9-yl)methyl)cyclopropoxy)me at 60 mg, po administered as single dose by LC-MS analysis. It counts as ADME, organism-based. Particulars: in vivo. Summed up:
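Healthy subjects received a single oral 60-mg dose after a high-fat breakfast or after an overnight fast. Plasma LB80331 was assayed by validated LC-MS/MS (LLOQ 5 ng/ml; intra- and interassay precision and accuracy <10%). Tmax was obtained by noncompartmental analysis.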

In series [15] the test system is Homo sapiens. The series can be described thus: Tmax in chronic hepatitis B virus infected patient assessed as (1-((2-amino-9H-purin-9-yl)methyl)cyclopropoxy)me at 120 mg, po qd for 4 weeks by LC-MS analysis. It counts as ADME, organism-based. Particulars: in vivo, 672 h. Summed up: as §2
In series [16] the test system is Homo sapiens. Kind of series: Tmax in chronic hepatitis B virus infected patient assessed as (1-((2-amino-9H-purin-9-yl)methyl)cyclopropoxy)me at 30 mg, po administered as single dose by LC-MS analysis. Type of series: ADME, organism-based. Particulars: in vivo. A digest of the protocol: as §2
The test system of series [17] is Homo sapiens. Kind of series: Half life in chronic hepatitis B virus infected patient assessed as (1-((2-amino-9H-purin-9-yl)methyl)cyclopropoxy)me at 120 mg, po administered as single dose by LC-MS analysis. It counts as ADME, organism-based. Particulars: in vivo. Summed up: as §5

Turning to `Nc1ncc2ncn(CC3(OCP(=O)(O)O)CC3)c2n1` [BESIFOVIR], in the series on Homo sapiens [1], the “Ratio AUC” value turned out to be 1.1. Besides, the highest concentration (Cmax) in the series with Homo sapiens [2] amounted to 246 ng/mL; with Homo sapiens [8], 192 ng/mL; with Homo sapiens [10] it was 286 ng/mL. Also, the apparent clearance CL/F in the series with Homo sapiens [3] is 244 mL/min. Besides, the time to peak (Tmax) amounted to 2 h with Homo sapiens [4]; 1 h in the series on Liver [12]; 1.5 h in the series with Homo sapiens [14]; 1 h in the series with Homo sapiens [15]; 1.5 h with Homo sapiens [16]. For the same compound, the area under the curve (AUC) in the series with Homo sapiens [5] stood at 1069 ng·h/mL; in the series on Liver [6] it was 102 µM·h; in the series with Homo sapiens [11], 2344 ng·h/mL; in the series on Plasma it was 17 µM·h; in the series with Liver [13], 64 µM·h. Moreover, the t1/2 in the series on Homo sapiens [7], in the series on Homo sapiens [9] and in the series on Homo sapiens [17] was 3 h each time.

Usually Cmax stands for the peak of the concentration-time curve. Broadly, the CL/F is the apparent clearance, not corrected for the fraction that reaches the circulation. By Tmax is commonly meant the time from dosing to the highest level. In general, AUC refers to concentration integrated over time.
